The source of these data is ChEMBL document CHEMBL4038330, “Discovery of Potent Orally Active Protease-Activated Receptor 1 (PAR1) Antagonists Based on Andrographolide” (J Med Chem, 2017).

pIC50: −log10 of the molar value.

The first data set has as its target T1, Proteinase-activated receptor 1 (Homo sapiens, UniProt P25116).
T1 sequence (P25116 whole entry): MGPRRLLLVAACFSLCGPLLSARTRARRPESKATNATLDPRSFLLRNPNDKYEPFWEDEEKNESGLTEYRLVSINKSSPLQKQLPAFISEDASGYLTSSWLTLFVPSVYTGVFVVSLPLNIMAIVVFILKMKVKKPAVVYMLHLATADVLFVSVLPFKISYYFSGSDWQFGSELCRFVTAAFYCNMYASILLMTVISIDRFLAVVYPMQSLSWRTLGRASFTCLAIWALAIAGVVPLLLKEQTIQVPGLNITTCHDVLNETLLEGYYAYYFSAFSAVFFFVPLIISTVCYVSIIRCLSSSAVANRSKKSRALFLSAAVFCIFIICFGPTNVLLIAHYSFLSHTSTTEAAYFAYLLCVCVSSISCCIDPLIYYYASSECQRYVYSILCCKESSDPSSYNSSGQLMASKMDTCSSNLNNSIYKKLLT
The data set is described as follows: Antagonist activity at human PAR1 expressed in HEK293 cells co-expressing Galpha15 assessed as inhibition of haTRAP-induced calcium mobilization preincubated for 15 mins followed by haTRAP addition by calcium-4 dye based FLIPR assay. In kind it is functional, cell-based.
Settings: not given
The term pIC50 denotes the negative decadic logarithm of the IC50, by convention in mol/L. Take `C[C@]1(/C=C/c2ccc(-c3cccc(F)c3)cn2)[C@@H](OC(N)=O)CC[C@@]2(C)[C@@H]3C(=O)OC[C@H]3CC[C@H]12`: the negative-log IC50 (pIC50) was under 4.00. Still for that read-out and setting: in the case of `C[C@@]1(/C=C/c2ccc(-c3cccc(F)c3)cn2)[C@H]2CC[C@@H]3COC(=O)[C@H]3[C@]2(C)CC[C@H]1OS(C)(=O)=O` it was under 4.00; in that of `CCCC(=O)O[C@@H]1CC[C@@]2(C)[C@H](/C=C/c3ccc(-c4cccc(F)c4)cn3)[C@@]3(CC[C@@H]2[C@]1(C)C(=O)OC)CO3`, under 4.00. Regarding `COC(=O)[C@]1(C)[C@H](OC(C)=O)CC[C@@]2(C)[C@H](/C=C/c3ccc(-c4cccc(F)c4)cn3)[C@@]3(CC[C@@H]21)CO3`, the pIC50 is under 4.00. As for `C[C@@]12CC[C@@H](O)[C@@](C)(C(=O)O)[C@H]1CC[C@@]1(CO1)[C@H]2/C=C/c1ccc(-c2cccc(F)c2)cn1`, the pIC50 was 4.54. Turning to `C[C@@]1(/C=C/c2ccc(-c3cccc(F)c3)cn2)[C@@H](OS(C)(=O)=O)CC[C@@]2(C)[C@@H]3C(=O)OC[C@H]3CC[C@H]12`, the pIC50 was under 4.00. Turning to `CC1CC[C@@H]2[C@](C)(C=O)[C@H](O)CC[C@@]2(C)[C@@H]1/C=C/c1ccc(-c2cccc(F)c2)cn1` (single isomer, unassigned), the pIC50 was 5.82. On the same count and under the same terms, in the case of `C[C@]1(C=O)[C@H](O)CC[C@@]2(C)[C@H](/C=C/c3ccc(-c4cccc(F)c4)c[n+]3[O-])[C@@]3(CC[C@H]12)CO3` it was under 4.00.

For `CC(=O)O[C@H]1CC[C@@]2(C)[C@@H]3C(=O)OC[C@H]3CC[C@@H]2[C@]1(C)/C=C/c1ccc(-c2cccc(F)c2)cn1`, the pIC50 was under 4.00. In the case of `C[C@@]1(/C=C/c2ccc(-c3cccc(F)c3)cn2)[C@@H](OC(N)=O)CC[C@@]2(C)[C@@H]3C(=O)OC[C@H]3CC[C@H]12`, the pIC50 was 4.70. On to `CC1(C)OC[C@@]2(C)[C@H]3CC[C@@]4(CO4)[C@@H](/C=C/c4ccc(-c5cccc(C(F)(F)F)c5)cn4)[C@]3(C)CC[C@H]2O1`, for which the pIC50 is under 4.00. `CC1(C)OC[C@@]2(C)[C@H]3CC[C@@]4(CO4)[C@@H](/C=C/c4ccc(-c5cccc(F)c5)cn4)[C@]3(C)CC[C@H]2O1`: the negative-log IC50 (pIC50) was under 4.00.

On to `C[C@]1(/C=C/c2ccc(-c3cccc(F)c3)cn2)[C@H]2CC[C@@H]3COC(=O)[C@H]3[C@]2(C)CC[C@H]1OC(N)=O`, for which the negative-log IC50 (pIC50) was 4.68. With `C[C@@]1(/C=C/c2ccc(-c3cccc(F)c3)cn2)[C@H](O)CC[C@@]2(C)[C@@H]3C(=O)OC[C@H]3CC[C@H]12`, the pIC50 was under 4.00.

Regarding `CC(=O)O[C@@H]1CC[C@@]2(C)[C@H](/C=C/c3ccc(-c4cccc(F)c4)cn3)C(C)CC[C@@H]2C1(C)C` (single isomer, unassigned), the negative-log IC50 (pIC50) was under 4.00.

In the case of `C[C@]1(CO)[C@H]2CC[C@](C)(O)[C@@H](/C=C/c3ccc(-c4cccc(F)c4)cn3)[C@]2(C)CC[C@H]1O`, the pIC50 is 4.26. Turning to `C[C@]1(/C=C/c2ccc(-c3cccc(F)c3)cn2)[C@H](O)CC[C@@]2(C)[C@@H]3C(=O)OC[C@H]3CC[C@H]12`, the pIC50 was under 4.00. Consider `CCCC(=O)O[C@H]1CC[C@@]2(C)[C@@H]3C(=O)OC[C@H]3CC[C@@H]2[C@]1(C)/C=C/c1ccc(-c2cccc(F)c2)cn1`, for which the pIC50 is under 4.00. Consider `COC(=O)[C@]1(C)[C@H](OC(N)=O)CC[C@@]2(C)[C@H](/C=C/c3ccc(-c4cccc(F)c4)cn3)[C@@]3(CC[C@@H]21)CO3`, for which the pIC50 was 5.06. Take `CO[C@@H]1CC[C@]2(C)[C@H](CC[C@@]3(CO3)[C@H]2/C=C/c2ccc(-c3cccc(F)c3)cn2)[C@]1(C)CO`: the pIC50 is 4.85. Turning to `C[C@@]1(C=O)[C@H](O)CC[C@@]2(C)[C@H](/C=C/c3ccc(-c4cccc(F)c4)cn3)[C@@H](C3SCCS3)CC[C@H]12`, the negative-log IC50 (pIC50) was under 4.00.

Consider `CCCC(=O)O[C@@H]1CC[C@@]2(C)[C@H](/C=C/c3ccc(-c4cccc(F)c4)cn3)[C@@H](C)CC[C@@H]2C1(C)C`, for which the pIC50 is under 4.00.

As to `C[C@]1(CO)[C@H]2CC[C@@]3(CO3)[C@@H](CCc3ccc(-c4cccc(F)c4)cn3)[C@]2(C)CC[C@H]1O`, the pIC50 is 4.85.

In the case of `C[C@]1(CO)[C@H]2CC[C@@]3(CO3)[C@@H](CCc3ccc(-c4cccc(C(F)(F)F)c4)cn3)[C@]2(C)CC[C@H]1O`, the negative logarithm of the IC50 (pIC50) was 5.00. Take `CC(=O)O[C@@H]1CC[C@@]2(C)[C@@H]3C(=O)OC[C@H]3CC[C@@H]2[C@@]1(C)/C=C/c1ccc(-c2cccc(F)c2)cn1`: the negative logarithm of the IC50 (pIC50) was under 4.00.

Take `CCCC(=O)O[C@@H]1CC[C@@]2(C)[C@@H]3C(=O)OC[C@H]3CC[C@@H]2[C@@]1(C)/C=C/c1ccc(-c2cccc(F)c2)cn1`: the negative logarithm of the IC50 (pIC50) was under 4.00. For `CC(=O)O[C@@H]1CC[C@@]2(C)[C@@H]3C(=O)OC[C@H]3CC[C@@H]2[C@]1(C)/C=C/c1ccc(-c2cccc(F)c2)cn1`, the pIC50 was under 4.00.

Turning to `C[C@]1(CN)[C@H]2CC[C@@]3(CO3)[C@@H](/C=C/c3ccc(-c4cccc(F)c4)cn3)[C@]2(C)CC[C@H]1O`, the pIC50 is 4.64. On the same count and under the same terms, in the case of `C[C@@]12CC[C@@H](O)[C@@](C)(C3SCCS3)[C@H]1CCC(C1SCCS1)[C@H]2/C=C/c1ccc(-c2cccc(F)c2)cn1` (single isomer, unassigned) it was under 4.00; in that of `CCOC(=O)N[C@@H]1CC[C@@H]2[C@@H](C1)C[C@H]1C(=O)O[C@H](C)[C@H]1[C@H]2/C=C/c1ccc(-c2cccc(F)c2)cn1` [VORAPAXAR], 7.19; in that of `C[C@@]1(/C=C/c2ccc(-c3cccc(F)c3)cn2)[C@H]2CC[C@@H]3COC(=O)[C@H]3[C@]2(C)CC[C@H]1OC(N)=O`, 4.92. `C[C@]1(CO)[C@H]2CC[C@@]3(CO3)[C@@H](/C=C/c3ccc(-c4cccc(C(F)(F)F)c4)cn3)[C@]2(C)CC[C@H]1O`: the pIC50 is 5.02. Take `CNC[C@@]1(C)[C@H]2CC[C@@]3(CO3)[C@@H](/C=C/c3ccc(-c4cccc(F)c4)cn3)[C@]2(C)CC[C@H]1O`: the negative logarithm of the IC50 (pIC50) is 4.77.

Turning to `C[C@@]1(C=O)[C@H](O)CC[C@@]2(C)[C@H](/C=C/c3ccc(-c4cccc(F)c4)cn3)[C@@]3(CC[C@H]12)CO3`, the pIC50 was 5.52.

`CCOC(=O)O[C@@H]1CC[C@@]2(C)[C@H](/C=C/c3ccc(-c4cccc(F)c4)cn3)[C@@H](C)CC[C@@H]2C1(C)C`: the pIC50 was under 4.00. As for `CC1CC[C@@H]2C(C)(C)[C@H](OS(C)(=O)=O)CC[C@@]2(C)[C@@H]1/C=C/c1ccc(-c2cccc(F)c2)cn1` (single isomer, unassigned), the negative logarithm of the IC50 (pIC50) was 4.06. With `C[C@H]1CC[C@@H]2C(C)(C)C=CC[C@@]2(C)[C@@H]1/C=C/c1ccc(-c2cccc(F)c2)cn1`, the pIC50 was under 4.00. As for `COC[C@@]1(C)[C@H]2CC[C@@]3(CO3)[C@@H](/C=C/c3ccc(-c4cccc(F)c4)cn3)[C@]2(C)CC[C@H]1O`, the pIC50 is 5.09. As to `C[C@@]1(/C=C/c2ccc(-c3cccc(F)c3)cn2)[C@H]2CC[C@@H]3COC(=O)[C@H]3[C@]2(C)CC[C@@H]1O`, the pIC50 is under 4.00. `CC1CC[C@@H]2C(C)(C)[C@H](OC(N)=O)CC[C@@]2(C)[C@@H]1/C=C/c1ccc(-c2cccc(F)c2)cn1` (single isomer, unassigned): the negative-log IC50 (pIC50) is 4.49.

Consider `C[C@]1(/C=C/c2ccc(-c3cccc(F)c3)cn2)[C@H]2CC[C@@H]3COC(=O)[C@H]3[C@]2(C)CC[C@@H]1O`, for which the negative-log IC50 (pIC50) was 4.72.

On to `C[C@@]1(C=O)[C@H](O)CC[C@@]2(C)[C@H](/C=C/c3ccc(-c4cccc(F)c4)c[n+]3[O-])[C@@]3(CC[C@H]12)CO3`, for which the negative logarithm of the IC50 (pIC50) was under 4.00.

The subject of another data set is Cavia porcellus. Description: In vivo antagonist activity at PAR1 in guinea pig assessed as inhibition of TRAP-stimulated platelet aggregation at 10 mg/kg, po pretreated for 2 hrs followed by TRAP stimulation measured after 5 mins. In kind it is functional.
Settings: not given
One may read the inhibition in vivo as how much of the control response was suppressed. Turning to `CCOC(=O)N[C@@H]1CC[C@@H]2[C@@H](C1)C[C@H]1C(=O)O[C@H](C)[C@H]1[C@H]2/C=C/c1ccc(-c2cccc(F)c2)cn1` [VORAPAXAR], the inhibition in vivo at 10 mg/kg came to 98.3%.

The next data set has as its system Cavia porcellus. The data set is described as follows: In vivo antagonist activity at PAR1 in guinea pig assessed as inhibition of thrombin-stimulated platelet aggregation at 10 mg/kg, po pretreated for 2 hrs followed by thrombin stimulation measured after 5 mins.
Settings: not given
Format: functional.
Regarding `CCOC(=O)N[C@@H]1CC[C@@H]2[C@@H](C1)C[C@H]1C(=O)O[C@H](C)[C@H]1[C@H]2/C=C/c1ccc(-c2cccc(F)c2)cn1` [VORAPAXAR], the inhibition in vivo at 10 mg/kg stood at 93.4%.

For the next data set, the system named is ADP-stimulated platelet aggregation. The data set is described as follows: Toxicity in guinea pig assessed as inhibition of ADP-stimulated platelet aggregation at 10 mg/kg, po pretreated for 2 hrs followed by ADP stimulation measured after 5 mins. In kind it is organism-based, Cavia porcellus. The note with it: in vivo.
As a reminder, the inhibition is the relative decrease from the control value, in per cent. For `CCOC(=O)N[C@@H]1CC[C@@H]2[C@@H](C1)C[C@H]1C(=O)O[C@H](C)[C@H]1[C@H]2/C=C/c1ccc(-c2cccc(F)c2)cn1` [VORAPAXAR], the inhibition at 5 min was determined as 3%.

Another data set deals with collagen-stimulated platelet aggregation. Description: Toxicity in guinea pig assessed as inhibition of collagen-stimulated platelet aggregation at 10 mg/kg, po pretreated for 2 hrs followed by collagen stimulation measured after 5 mins. In kind it is organism-based, Cavia porcellus. The note with it: in vivo.
For the compound `CCOC(=O)N[C@@H]1CC[C@@H]2[C@@H](C1)C[C@H]1C(=O)O[C@H](C)[C@H]1[C@H]2/C=C/c1ccc(-c2cccc(F)c2)cn1` [VORAPAXAR], the inhibition at 5 min was determined as 0.9%.

For the next data set, the system named is Plasma. The data set is described as follows: Stability in Wistar rat assessed as parent compound level in plasma at 10 mg/kg, po administered as single dose measured at 3 hrs post dose by LC-HRMS analysis. Format: ADME, organism-based. As to conditions: in vivo. In a few lines:
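Rats dosed orally at 10 mg/kg or 5 mg/kg. Plasma taken at 3.0 h after dosing. Parent and metabolites detected by extracted ion chromatograms.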
With `C[C@@]1(C=O)[C@H](O)CC[C@@]2(C)[C@H](/C=C/c3ccc(-c4cccc(F)c4)cn3)[C@@]3(CC[C@H]12)CO3`, the Stability entry is “Unstable”.
